Experimental data from ChEMBL document CHEMBL1143061, “Synthesis and antifungal activities of 5-(3,4,5-trimethoxyphenyl)-2-sulfonyl-1,3,4-thiadiazole and 5-(3,4,5-trimethoxyphenyl)-2-sulfonyl-1,3,4-oxadiazole derivatives” (Bioorg Med Chem, 2007).
≈ marks a conversion by molar mass, not a printed value.

Assays:
[1] = tested on: Sclerotinia sclerotiorum; test: Antifungal activity against Sclerotinia sclerotiorum at 50 ug/mL; format: functional
[2] = tested on: Botrytis cinerea; test: Antifungal activity against Botrytis cinerea at 50 ug/mL; format: functional
[3] = tested on: Fusarium graminearum; test: Antifungal activity against Gibberella zeae at 50 ug/mL; format: functional
[4] = tested on: Cytospora; test: Growth inhibition of Cytospora mandshurica; format: functional
[5] = tested on: Botrytis cinerea; test: Antifungal activity against Botrytis cinerea; format: functional, organism-based
[6] = tested on: Rhizoctonia solani; test: Growth inhibition of Rhizoctonia solani; format: functional, organism-based
In short: (§1)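 In vitro inhibition of mycelial growth, with hymexazol as the reference fungicide. The EC50, the concentration that inhibits growth by 50%, was read from a dose–response curve. Results come from three separate experiments, each run in triplicate.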

[7] = tested on: Sclerotinia sclerotiorum; test: Antifungal activity against Sclerotinia sclerotiorum; format: functional, organism-based
[8] = tested on: Fusarium oxysporum; test: Growth inhibition of Fusarium oxysporum; format: functional, organism-based; in short: as §1
[9] = tested on: Colletotrichum gloeosporioides; test: Growth inhibition of Colletotrichum gloeosporioides; format: functional, organism-based
[10] = tested on: Phytophthora infestans; test: Growth inhibition of Phytophthora infestans; format: functional, organism-based
[11] = tested on: Pyricularia oryzae; test: Growth inhibition of Pyricularia oryzae; format: functional, organism-based
[12] = tested on: Fusarium graminearum; test: Antifungal activity against Gibberella zeae; format: functional, organism-based
In short: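 In vitro inhibition of fungal mycelial growth. EC50 read from the dose–response curve. Three separate experiments, each in triplicate. Hymexazol was the standard reference.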

[13] = tested on: Pyricularia grisea; test: Growth inhibition of Pyricularia grisea; format: functional, organism-based

Compound	inhibition at 50 µg/mL [1] [%]	inhibition at 50 µg/mL [2] [%]	inhibition at 50 µg/mL [3] [%]	other results
C=CCS(=O)(=O)c1nnc(-c2cc(OC)c(OC)c(OC)c2)s1	40.5	47.3	14	–
COc1cccc(CS(=O)(=O)c2nnc(-c3cc(OC)c(OC)c(OC)c3)s2)c1	74.5	53.4	43.2	–
CCCS(=O)(=O)c1nnc(-c2cc(OC)c(OC)c(OC)c2)o1	64	59.4	59	–
CCOC(=O)CS(=O)(=O)c1nnc(-c2cc(OC)c(OC)c(OC)c2)o1	79.9	81.9	52	–
COc1cccc(CS(=O)(=O)c2nnc(-c3cc(OC)c(OC)c(OC)c3)o2)c1	40.6	38.1	5.7	–
CCS(=O)(=O)c1nnc(-c2cc(OC)c(OC)c(OC)c2)o1	100	100	–	EC50 [4]: 20.5 µg/mL (≈ 62.4 µM); EC50 [5]: 2.9 µg/mL (≈ 8.83 µM); EC50 [6]: 45.6 µg/mL (≈ 139 µM); EC50 [7]: 4.3 µg/mL (≈ 13.1 µM); EC50 [8]: 18 µg/mL (≈ 54.8 µM); EC50 [9]: 26.3 µg/mL (≈ 80.1 µM)
C=CCS(=O)(=O)c1nnc(-c2cc(OC)c(OC)c(OC)c2)o1	40.9	40.9	26.4	–
COc1cc(-c2nnc(S(=O)(=O)Cc3ccc([N+](=O)[O-])cc3)o2)cc(OC)c1OC	62.2	76.8	42.1	–
COc1cc(-c2nnc(S(=O)(=O)Cc3ccc(Cl)nc3)s2)cc(OC)c1OC	21.3	25.9	-1.1	–
COc1cc(-c2nnc(S(=O)(=O)Cc3ccccc3)s2)cc(OC)c1OC	22.9	27.5	8.3	–
CCOC(=O)CS(=O)(=O)c1nnc(-c2cc(OC)c(OC)c(OC)c2)s1	49.4	49.7	21.1	–
COc1cc(-c2nnc(S(=O)(=O)Cc3cccc([N+](=O)[O-])c3)o2)cc(OC)c1OC	38.3	40.7	11.8	–
COc1ccc(CS(=O)(=O)c2nnc(-c3cc(OC)c(OC)c(OC)c3)o2)cc1	58.5	58.5	33.9	–
COc1cc(-c2nnc(S(=O)(=O)Cc3ccc(F)cc3)o2)cc(OC)c1OC	62.7	41.6	28.1	–
COc1cc(-c2nnc(S(=O)(=O)Cc3ccccc3Cl)o2)cc(OC)c1OC	39.6	26.1	11.9	–
COc1ccccc1CS(=O)(=O)c1nnc(-c2cc(OC)c(OC)c(OC)c2)o1	37.2	42.3	23.7	–
COc1cc(-c2nnc(S(=O)(=O)Cc3cccc(F)c3)o2)cc(OC)c1OC	38.3	35.8	9.3	–
COc1cc(-c2nnc(S(=O)(=O)Cc3ccccc3F)o2)cc(OC)c1OC	33.4	52.3	18.2	–
COc1cc(-c2nnc(S(=O)(=O)Cc3ccc(Cl)cc3)o2)cc(OC)c1OC	35.5	30.8	23.3	–
COc1cc(-c2nnc(S(=O)(=O)Cc3ccc(Cl)nc3)o2)cc(OC)c1OC	67.9	60.3	38.9	–
COc1cc(-c2nnc(S(C)(=O)=O)o2)cc(OC)c1OC	100	100	55.8	EC50 [4]: 80.5 µg/mL (≈ 256 µM); EC50 [10]: 83.2 µg/mL (≈ 265 µM); EC50 [5]: 11.7 µg/mL (≈ 37.2 µM); EC50 [11]: 90.7 µg/mL (≈ 289 µM); EC50 [6]: 93.3 µg/mL (≈ 297 µM); EC50 [7]: 12.5 µg/mL (≈ 39.8 µM); EC50 [8]: 24.5 µg/mL (≈ 77.9 µM); EC50 [9]: 21.8 µg/mL (≈ 69.4 µM); EC50 [12]: 28.8 µg/mL (≈ 91.6 µM); EC50 [13]: 30.8 µg/mL (≈ 98 µM)
COc1cc(-c2nnc(S(C)(=O)=O)s2)cc(OC)c1OC	40.7	27.1	11.6	–
COc1cc(-c2nnc(S(=O)(=O)Cc3ccc([N+](=O)[O-])cc3)s2)cc(OC)c1OC	20	30.3	-1.8	–
CCCS(=O)(=O)c1nnc(-c2cc(OC)c(OC)c(OC)c2)s1	38.1	33.5	13.5	–
COc1cc(-c2nnc(S(=O)(=O)Cc3ccc(Cl)cc3)s2)cc(OC)c1OC	20.3	20.8	5.5	–
COc1cc(-c2nnc(S(=O)(=O)Cc3ccccc3)o2)cc(OC)c1OC	71.2	67.3	54.9	–
Cc1cc(O)no1 [HYMEXAZOL]	77.5	75.4	52.9	EC50 [6]: 52.1 µg/mL (≈ 526 µM); EC50 [8]: 29.1 µg/mL (≈ 294 µM)
